SR-BI HDL uptake = blocks mouse SR-BI lipid uptake from DiI-HDL. 320,000 tested, 0.96% active. inhibition, % at 12.5 µM. ldlA[mSR-BI] CHO cells, DiI-HDL uptake fluorescence, 3 h;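 active = mean replicate inhibition of at least 70% and a set share of replicates each scoring 70 or more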;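 also: 0% = median of neutral control wells and 100% = median of positive control wells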
Target sequence (Q61009 whole entry, looked up): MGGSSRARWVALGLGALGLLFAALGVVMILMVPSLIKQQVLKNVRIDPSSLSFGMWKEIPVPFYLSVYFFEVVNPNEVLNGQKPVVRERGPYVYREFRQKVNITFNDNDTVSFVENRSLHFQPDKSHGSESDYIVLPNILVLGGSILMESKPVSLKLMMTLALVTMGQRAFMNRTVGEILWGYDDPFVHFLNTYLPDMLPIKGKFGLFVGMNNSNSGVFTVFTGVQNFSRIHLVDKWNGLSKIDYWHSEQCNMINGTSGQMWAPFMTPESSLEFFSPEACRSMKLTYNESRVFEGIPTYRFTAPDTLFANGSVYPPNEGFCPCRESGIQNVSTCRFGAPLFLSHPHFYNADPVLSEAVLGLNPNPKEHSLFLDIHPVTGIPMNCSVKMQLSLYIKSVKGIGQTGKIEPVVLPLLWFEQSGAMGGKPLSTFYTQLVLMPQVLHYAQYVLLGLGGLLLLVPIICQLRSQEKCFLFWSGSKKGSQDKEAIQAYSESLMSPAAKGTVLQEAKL
Vif inh = blocks HIV Vif function; 340,000 tested, 0.35% active; inhibition, % at 7.49 µM; AID 602346; HEK293T cells, Vif self-association by quenched fluorescence, imaging, 24 h; in the data active = inhibition above about 50%, passing the limit was not always enough
SR-BI DiI-HDL act = activators of SR-BI mediated HDL lipid uptake; CHO ldlA[mSR-BI] cells, DiI-HDL uptake fluorescence, 3 h; 100 = double the neutral-control signal; activation, % at 12.5 µM; 320,000 tested, 0.096% active;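 active = mean replicate activation of at least 60% and every replicate at or above 60%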;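 also: 0% = median plate neutral-control signal and 100% = twice that signal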
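Test system: SR-BI-overexpressing, LDLR-lacking CHO cells. Measured by: DiI fluorescence, bottom read. Medium: Ham's F12 with 0.5% BSA, HEPES 25 mM, pH 7.4. Timing: 3 h uptake period with compound, 37 °C.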
Statin myotox sup = suppression of simvastatin myotoxicity; rescue of ATP level, % at 7.49 µM; 330,000 tested, 0.78% active; AID 602340; C2C12 myotubes + simvastatin, ATP luminescence, 48 h; scaled: DMSO 0, geranylgeraniol control 100;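 active = mean ATP rescue above about 67%, or every replicate alone reaching that limit, limit read from the data, passing the limit was not always enough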;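 also: myotubes were challenged with 10 µM simvastatin during compound exposure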
The depositor's hits bear a star; . = not tested or not shown. This is a sample that favours compounds with a hit; in the whole collection about 1.7% have one here.

SMILES	SR-BI HDL uptake	Vif inh	SR-BI DiI-HDL act	Statin myotox sup
COc1ccc(S(=O)(=O)Nc2cc3c4c(oc3c3ccccc23)CCCC4=O)cc1	45.7	.	-45.7	76.8*
CCCC1CC(CCc2ccccc2)OS(=O)(=O)N1 (configuration not stated)	-8.4	3.5	8.4	94.7*
CCc1ccc(C(O)(CC(C)C)C(CN2CCOCC2)c2ccccc2)cc1 (configuration not stated)	-13.3	-11.8	13.3	106.1*
C[C@@H]1CN([C@H](C)CO)C(=O)Cc2cc(NC(=O)Cc3cn(C)c4ccccc34)ccc2O[C@@H]1CN(C)Cc1ccc(Cl)c(Cl)c1	.	.	.	69.0*
CCC(=O)N(CC)c1nc(-c2ccc(OC)cc2)cs1	87.1*	-3.3	-87.1	7.8
O=C1Nc2ccc(Br)cc2C12NNc1ccccc1O2 (configuration not stated)	90.3*	.	-90.3	8.1
CCCCCC(=O)Nc1nc(C)c(-c2csc(Nc3ccc(Cl)cc3)n2)s1	96.4*	.	-96.4	-29.7
CC(=O)c1c(C)[nH]c(C(=O)Nc2ccc(Cl)c(S(=O)(=O)N(C)C)c2)c1C	82.1*	-2.5	-82.1	.
Cc1cc(C)c(NC(=O)CSc2nc3ccc(N4C(=O)c5ccccc5C4=O)cc3s2)c(C)c1	74.1*	1.9	-74.1	6.2
COc1ccc(-c2[nH]c(-c3cc(OC)c4c(c3)OCO4)nc2-c2ccccc2)cc1	88.1*	0.4	-88.1	.
COc1cccc(NC(=O)N(C)C[C@@H]2Oc3ncc(C4=CCCCC4)cc3C(=O)N([C@H](C)CO)C[C@H]2C)c1	.	.	.	15.1
COC(=O)c1ccc(CSc2nc3c(cnn3-c3ccc(C)c(C)c3)c(=O)[nH]2)o1	-4.5	-4.4	4.5	131.9*
CN1C(=S)N2CCCN2C1c1ccccc1 (configuration not stated)	-26.4	3.8	26.4	28.8
C[C@H]1CN([C@@H](C)CO)C(=O)Cc2cc(NC(=O)CCC(F)(F)F)ccc2O[C@@H]1CN(C)Cc1ccccc1	.	.	.	21.4
C[C@H]1CN([C@@H](C)CO)C(=O)c2cccc(NS(=O)(=O)c3ccc(Cl)cc3)c2O[C@@H]1CN(C)C(=O)Nc1ccc2c(c1)OCO2	.	.	.	-29.9
O=C(C[C@@H]1C[C@@H]2c3cc(NC(=O)NC4CCCC4)ccc3O[C@@H]2[C@H](CO)O1)NCc1ccc2c(c1)OCO2	.	.	.	-4.5
O=C(Nc1ccc(F)cc1)N1C[C@H]2[C@@H](c3ccccc31)[C@@H](CO)N2C(=O)c1ccccc1	.	.	.	13.7
Cc1nn2c3ccccc3n(Cc3ccccc3)c2nc1=O	-5.5	8.6	5.5	118.2*
Cc1cccc(NC2=Nc3ccccc3N3C2=Nc2c(c(C)nn2-c2ccccc2)C3c2ccc(O)c(O)c2)c1 (configuration not stated)	102.7*	5.4	-102.6	.
N#Cc1nc(COc2ccccc2Cl)oc1N1CCCC1	18.7	0.7	-18.7	.
CCOC(=O)CSc1nc(N2CCOCC2)c2c(c1C#N)CC(C)(C)OC2	-415.7	-14.5	415.8*	-6.1
CO[C@@H]1CN(C)C(=O)c2ccc(NS(=O)(=O)c3ccc(Oc4ccccc4)cc3)cc2OC[C@@H](C)NC[C@@H]1C	.	.	.	-6.4
CCC(=O)N1C[C@@H]2[C@H](c3ccccc31)[C@H](CO)N2Cc1ccccc1Cl	.	.	.	-7.7
Cc1ccc2[nH]c(C(=O)N/N=C/c3ccccc3O)c(C)c2c1	132.1*	-28.9	-132.1	-10.7
COc1ccc(NC(=O)c2cc([N+](=O)[O-])ccc2N2CCCCC2)cc1	90.2*	-7.1	-90.2	-16.0
SMILES	SR-BI HDL uptake	Vif inh	SR-BI DiI-HDL act	Statin myotox sup
Cc1cc(C(=O)Nc2cccc3c2O[C@H](CN(C)S(=O)(=O)c2cccs2)[C@H](C)CN([C@H](C)CO)C3=O)n(C)n1	.	.	.	-47.0
C[C@H](CO)N1C[C@H](C)[C@H](CN(C)S(=O)(=O)c2ccccc2C#N)OCc2ccccc2-c2ccccc2C1=O	.	.	.	-24.7
Cc1cc2[nH]c(=S)[nH]c2cc1C	72.8*	-7.8	-72.8	5.6
Cc1ccc(C(=O)NNC(=O)c2ccccc2O)cc1S(=O)(=O)N1CCCCC1	78.2*	-2.1	-78.2	.
Cc1cccn2c(=O)c3cc(C#N)c(=N)n(CCN4CCOCC4)c3nc12	9.5	11.8	-9.5	104.1*
C[C@@H]1CN([C@@H](C)CO)C(=O)Cc2cc(NS(=O)(=O)c3cn(C)cn3)ccc2O[C@H]1CN(C)C(=O)NC1CCCCC1	.	.	.	6.2
COc1ccc(/C=C/C(=O)NC(=S)Nc2ccc(S(=O)(=O)N=C(N)N)cc2)cc1OC	-286.0	-3.3	286.0*	4.0
C[C@@H]1CN([C@@H](C)CO)C(=O)Cc2cc(NC(=O)Nc3ccc4c(c3)OCO4)ccc2O[C@H]1CN(C)CC1CCCCC1	.	.	.	5.7
C[C@@H]1CN([C@H](C)CO)C(=O)c2cc(NC(=O)Cc3ccccc3)ccc2O[C@@H](C)CCCCO[C@@H]1CN(C)C(=O)Cc1ccccc1	.	.	.	-86.8
Cc1c(NC(=O)Nc2ccc(Cl)c(Cl)c2)sc(=S)n1C	90.0*	0.8	-90.0	.
O=C(Nc1ccc(N2CCCC2)c(Cl)c1)c1ccc([N+](=O)[O-])cc1	75.1*	.	-75.1	.
CN1C(=O)c2cc(NC(=O)c3ccc(F)cc3)ccc2OC[C@@H]2O[C@H](CC(=O)N3CCOCC3)CC[C@H]21	.	.	.	0.4
CCOC(=O)c1sc2nc(C)cc(C)c2c1N	1.3	-13.0	-1.3	-3.0
CCCC(=O)Nc1ccc2c(c1)C(=O)N(C)[C@H]1CC[C@@H](CC(=O)NCCN3CCCCC3)O[C@H]1CO2	.	.	.	-10.7
COc1ccc2nc(-c3ccccc3)cc(C(=O)OCC(=O)NC3CC3)c2c1	25.0	-10.2	-25.0	.
Cc1cc(NC(=O)c2ccc(N3C(=O)C4C5C=CC(C5)C4C3=O)cc2)no1 (configuration not stated)	-38.1	1.8	38.1	.
Cc1c(C(=O)NN)[nH]c2ccc([N+](=O)[O-])cc12	.	-1.6	.	.
CCc1cc(=O)oc2cc(OC(C)C(=O)NCc3ccccn3)ccc12 (configuration not stated)	-7.6	58.4*	7.6	-19.0
NC(=S)N/N=C/c1ccc(-c2ccccc2)o1	64.6	-5.3	-64.6	.
CC(C)CNC(=S)NC1CCCC1	4.0	62.5*	-4.0	-2.2
O=CNc1ccc2c3c(cccc13)-c1ccccc1-2	13.9	56.0*	-13.9	1.5
CCc1ccc(S(=O)(=O)Nc2ccc(-c3ccc4nnc(C)n4n3)cc2)s1	-17.4	69.6*	17.4	12.7
N#CCc1c(C#N)c(N)nc(N2CCN(C=O)CC2)c1C#N	0.3	-12.7	-0.3	.
O=C(NCC(c1ccco1)N1CCCC1)c1ccc(Cl)cc1 (configuration not stated)	2.8	10.9	-2.8	91.9*
CCCNC(=O)C[C@H]1CC[C@@H]2[C@H](COC[C@H](O)CN2Cc2cccc(F)c2)O1	.	.	.	16.8
O=C(NCCN1CCNCC1)c1ccccc1O	.	61.7*	.	0.7
Fc1ccc(CSc2nnc(Cc3sc(-c4ccccc4)nc3-c3ccccc3)o2)cc1	-12.9	7.3	12.9	-6.0
N#C[C@H]1[C@H](c2ccc(-c3ccccc3F)cc2)[C@@H](CO)N1C(=O)C1CCOCC1	.	.	.	10.5

Screening data: PubChem BioAssay, Broad Institute
